Laboratory results from ChEMBL document CHEMBL1131058, “Studies on quinazolines and 1,2,4-benzothiadiazine 1,1-dioxides. 8.1, 2 synthesis and pharmacological evaluation of tricyclic fused quinazolines and 1,2,4-benzothiadiazine 1,1-dioxides as potential alpha1-adrenoceptor antagonists” (J Med Chem, 1998).

Columns and labels:
[1] = target: T1, Alpha-1A adrenergic receptor (Rattus norvegicus, UniProt P43140); assay: Displacement of [3H]prazosin from Alpha-1A adrenergic receptor of rat submaxillary gland membranes; format: cell membranes, Membrane
T1 sequence (P43140 whole entry): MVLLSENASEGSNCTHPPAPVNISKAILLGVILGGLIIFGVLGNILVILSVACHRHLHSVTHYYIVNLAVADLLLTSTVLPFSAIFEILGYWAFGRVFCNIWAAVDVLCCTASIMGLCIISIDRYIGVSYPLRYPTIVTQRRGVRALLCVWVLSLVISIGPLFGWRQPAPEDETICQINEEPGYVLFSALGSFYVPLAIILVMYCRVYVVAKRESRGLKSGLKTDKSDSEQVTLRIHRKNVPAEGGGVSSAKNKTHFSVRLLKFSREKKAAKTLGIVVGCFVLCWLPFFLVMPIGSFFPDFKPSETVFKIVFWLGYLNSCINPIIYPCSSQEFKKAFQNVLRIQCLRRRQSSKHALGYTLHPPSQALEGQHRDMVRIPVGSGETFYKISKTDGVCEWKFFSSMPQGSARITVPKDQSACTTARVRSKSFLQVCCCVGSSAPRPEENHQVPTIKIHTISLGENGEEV
Procedure, shortened: (§1)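 Triplicate competition binding against 0.2-0.25 nM [³H]prazosin in Tris buffer pH 7.4, 30 min at room temperature. Competitor range 0.1-200 nM. Nonspecific binding defined with 10 µM phentolamine. Reaction stopped by GF/B filtration with two cold Tris washes. Membrane protein 300-400 µg per assay. Ki calculated from the data; mean ± SEM of 3-6 experiments.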

[2] = target: T2, Alpha-1B adrenergic receptor (Rattus norvegicus, UniProt P15823); assay: Displacement of [3H]prazosin from Alpha-1B adrenergic receptor of rat liver membrane; procedure, shortened: as §1
T2 sequence (P15823 whole entry): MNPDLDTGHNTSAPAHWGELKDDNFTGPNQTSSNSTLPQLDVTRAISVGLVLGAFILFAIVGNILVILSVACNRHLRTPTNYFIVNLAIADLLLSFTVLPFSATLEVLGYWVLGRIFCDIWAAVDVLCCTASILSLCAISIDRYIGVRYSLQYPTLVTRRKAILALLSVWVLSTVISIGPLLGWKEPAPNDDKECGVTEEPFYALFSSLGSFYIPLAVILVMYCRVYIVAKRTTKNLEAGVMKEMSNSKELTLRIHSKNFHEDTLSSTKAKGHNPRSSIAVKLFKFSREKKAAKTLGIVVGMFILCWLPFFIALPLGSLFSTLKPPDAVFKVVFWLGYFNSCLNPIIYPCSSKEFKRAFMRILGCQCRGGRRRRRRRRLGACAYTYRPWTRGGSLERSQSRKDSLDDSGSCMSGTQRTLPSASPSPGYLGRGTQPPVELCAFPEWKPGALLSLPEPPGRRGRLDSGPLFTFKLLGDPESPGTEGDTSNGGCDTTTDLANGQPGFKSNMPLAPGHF

[3] = target: T3, Adrenergic receptor alpha-2 (Rattus norvegicus, UniProt P22086+P19328+P22909); assay: Displacement of clonidine from Alpha-2 adrenergic receptor of rat cortical membranes; format: cell membranes, Membrane
T3 sequence (P22086 whole entry): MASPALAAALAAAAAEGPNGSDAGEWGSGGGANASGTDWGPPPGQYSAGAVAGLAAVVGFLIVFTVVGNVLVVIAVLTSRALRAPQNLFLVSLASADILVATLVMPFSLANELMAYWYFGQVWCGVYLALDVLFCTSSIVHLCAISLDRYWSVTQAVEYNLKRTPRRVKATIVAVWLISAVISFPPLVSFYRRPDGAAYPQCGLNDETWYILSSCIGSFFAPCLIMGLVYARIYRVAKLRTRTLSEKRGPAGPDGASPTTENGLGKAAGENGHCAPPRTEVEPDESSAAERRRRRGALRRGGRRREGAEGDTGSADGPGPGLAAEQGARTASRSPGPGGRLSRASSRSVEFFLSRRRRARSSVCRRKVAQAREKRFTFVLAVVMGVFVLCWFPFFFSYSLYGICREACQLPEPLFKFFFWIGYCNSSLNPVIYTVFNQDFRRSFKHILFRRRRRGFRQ
T3 sequence (P19328 whole entry): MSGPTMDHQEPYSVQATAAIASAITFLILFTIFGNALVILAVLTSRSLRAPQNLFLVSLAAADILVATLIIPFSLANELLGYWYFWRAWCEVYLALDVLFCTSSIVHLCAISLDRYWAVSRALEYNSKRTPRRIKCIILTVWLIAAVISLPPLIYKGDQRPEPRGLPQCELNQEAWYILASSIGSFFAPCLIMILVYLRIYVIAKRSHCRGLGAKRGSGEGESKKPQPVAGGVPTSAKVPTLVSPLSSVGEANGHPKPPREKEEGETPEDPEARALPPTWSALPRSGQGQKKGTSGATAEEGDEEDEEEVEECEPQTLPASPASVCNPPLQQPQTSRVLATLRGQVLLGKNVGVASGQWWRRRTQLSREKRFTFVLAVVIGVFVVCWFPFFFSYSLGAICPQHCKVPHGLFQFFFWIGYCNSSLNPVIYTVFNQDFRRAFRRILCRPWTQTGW
T3 sequence (P22909 whole entry): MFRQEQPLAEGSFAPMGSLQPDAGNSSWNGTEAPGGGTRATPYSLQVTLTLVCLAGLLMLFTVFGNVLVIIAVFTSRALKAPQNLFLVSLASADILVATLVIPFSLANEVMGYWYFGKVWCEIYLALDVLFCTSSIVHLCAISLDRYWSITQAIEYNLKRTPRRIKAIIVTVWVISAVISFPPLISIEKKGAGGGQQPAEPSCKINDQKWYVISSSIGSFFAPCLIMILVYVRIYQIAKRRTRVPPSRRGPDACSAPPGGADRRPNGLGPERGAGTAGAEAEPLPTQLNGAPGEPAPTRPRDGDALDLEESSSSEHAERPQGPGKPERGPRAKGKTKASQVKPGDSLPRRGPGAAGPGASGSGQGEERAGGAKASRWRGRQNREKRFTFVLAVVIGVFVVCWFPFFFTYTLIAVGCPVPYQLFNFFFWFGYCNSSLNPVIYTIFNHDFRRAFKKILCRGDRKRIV
Procedure, shortened: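 α2 competition binding run in triplicate with 1 nM [³H]clonidine plus 10 mM MgCl₂ in Tris pH 7.4, 30 min at room temperature. Test compounds at 1-100 µM. Nonspecific binding defined with 10 µM clonidine. Membranes collected on GF/B filters and washed twice with cold Tris. Protein 300-400 µg per assay. Ki given as mean ± SEM of 3-6 experiments.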

SMILES	Ki [1] [nM]	Ki [2] [nM]	Ki [3] [nM]
COc1ccccc1N1CCN(C[C@H]2CN=C3c4ccccc4N=C(SC)N32)CC1	1.5	1.4	3500
COc1ccccc1N1CCN(C[C@@H]2CN=C3c4ccccc4NC(=O)N32)CC1	55	123	> 10000
COc1ccccc1N1CCN(C[C@@H]2CN=C3c4ccccc4N=C(SC)N32)CC1	122	667	9000
COc1ccccc1N1CCN(CC2CN=C3c4ccccc4N=C(SC)N32)CC1 (stereo not drawn)	0.93	3.9	970
COc1ccccc1N1CCN(C[C@H]2CN=C3c4ccccc4NC(=O)N32)CC1	0.23	0.42	183
COc1ccccc1N1CCN(CC2CN3C(=O)Nc4ccccc4C3=N2)CC1 (stereo not drawn)	0.65	5.5	230
